According to ChEMBL document CHEMBL1134494, “2-Amino-6-arylsulfonylbenzonitriles as non-nucleoside reverse transcriptase inhibitors of HIV-1” (J Med Chem, 2001):

How the values were obtained:
[1] = system: Human immunodeficiency virus 1; test: Antiviral activity against HIV-1 infected human MT-4 cells.; type: functional, organism-based; conditions: Human immunodeficiency virus 1, MT4
In short: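 HTLV-1-transformed MT4 cells were infected with HIV-1 strain 3B at 100× the amount giving a 50% drop in cell growth. They were cultured 5 days with a range of compound concentrations. IC50 is the concentration restoring 50% of infected-cell growth (cytopathic effect) relative to uninfected MT4 controls.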

[2] = molecular target: Human immunodeficiency virus type 1 reverse transcriptase (Human immunodeficiency virus 1, UniProt Q72547); test: Inhibitory activity against HIV-1 reverse transcriptase
In short: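 Recombinant HIV RT at 1 nM was combined with 40 nM Eu-chelate-labeled biotinylated DNA primer/RNA template and 100 nM Cy5-dUTP. Reactions were started with enzyme.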

MT4 = test: Cell culture cytotoxicity against MT-4 cells.; type: functional, cell-based; conditions: Homo sapiens
In short: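 MT4 cells were exposed to compound in parallel with the 5-day HIV-1 strain 3B cytopathic-effect assay. Compound-induced cytotoxicity is reported as the cell culture cytotoxicity IC50 (CCIC50).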

In the case of `N#Cc1ccc([S+]([O-])c2cccc(N)c2C#N)cc1` (stereo unspecified), the IC50 [1] is reported as over 200 µM, the IC50 [2] is reported as over 23 µM and the IC50 (MT4) is reported as over 200 µM.
In the case of `N#Cc1c(N)cccc1[S+]([O-])c1cccc(Br)c1` (stereo unspecified), the IC50 [1] is reported as 0.08 µM and the IC50 [2] is reported as 4.8 µM.
`N#Cc1c(N)cccc1S(=O)(=O)c1ccccc1F` was tested, and the IC50 [1] was 3 µM, the IC50 [2] was 5 µM and the IC50 (MT4) was 57 µM.
Compound `N#Cc1c(N)cccc1S(=O)(=O)c1ccccc1Cl` has an IC50 [1] of 4.1 µM, an IC50 [2] of 5.9 µM and an IC50 (MT4) of over 200 µM.
Compound `CCCCNc1cccc(S(=O)(=O)c2cc(C)cc(C)c2)c1C#N` has an IC50 [1] of over 12 µM and an IC50 (MT4) of over 200 µM.
For `Cc1cc(O)cc(S(=O)(=O)c2cccc(N)c2C#N)c1`, the IC50 [1] was 0.43 µM and the IC50 (MT4) was 167 µM.
With `Cc1cccc(S(=O)(=O)c2cccc(N)c2C#N)c1` the IC50 [1] was 0.4 µM, the IC50 [2] was 0.2 µM and the IC50 (MT4) was 179 µM.
`N#Cc1c(N)cccc1Sc1ccccc1Br` was tested, and the IC50 [1] was 30 µM, the IC50 [2] was over 21 µM and the IC50 (MT4) was 41 µM.
Work on `COc1ccccc1[S+]([O-])c1cccc(N)c1C#N` (stereo unspecified) yielded an IC50 [1] of 4.8 µM, an IC50 [2] of 12 µM and an IC50 (MT4) of over 200 µM.
With `N#Cc1cccc(Sc2cccc(N)c2C#N)c1` the IC50 [1] was 1.73 µM, the IC50 [2] was 1.1 µM and the IC50 (MT4) was 80 µM.
`N#Cc1c(N)cccc1Sc1ccc(Cl)cc1` showed an IC50 [1] of over 32 µM, an IC50 [2] of 12 µM and an IC50 (MT4) of 113 µM.
Work on `N#Cc1c(N)cccc1S(=O)(=O)c1ccc(Br)cc1` yielded an IC50 [1] of 20 µM, an IC50 [2] of over 14 µM and an IC50 (MT4) of over 200 µM.
`Cc1ccc(Sc2cccc(N)c2C#N)cc1` was tested, and the IC50 [1] was 115 µM, the IC50 [2] was 5.7 µM and the IC50 (MT4) was over 200 µM.
`Cc1cc(Cl)cc([S+]([O-])c2cccc(N)c2C#N)c1` (stereo unspecified) gave an IC50 [1] of 0.32 µM, an IC50 [2] of 0.52 µM and an IC50 (MT4) of over 200 µM.
Work on `N#Cc1c(N)cccc1Sc1cc(Cl)ccc1Cl` yielded an IC50 [1] of over 0.8 µM, an IC50 [2] of 3.5 µM and an IC50 (MT4) of 4.3 µM.
In the case of `N#Cc1cccc([S+]([O-])c2cccc(N)c2C#N)c1` (stereo unspecified), the IC50 [1] is reported as 14.2 µM, the IC50 [2] is reported as over 15 µM and the IC50 (MT4) is reported as over 200 µM.
Compound `N#Cc1c(N)cccc1S(=O)(=O)c1cccc(Br)c1` has an IC50 [1] of 0.54 µM, an IC50 [2] of 0.2 µM and an IC50 (MT4) of over 200 µM.
For `O=[N+]([O-])c1ccccc1S(=O)(=O)c1ccccc1`, the IC50 [1] was 2.2 µM and the IC50 [2] was 16 µM.
With `CCOc1cc(C)cc(S(=O)(=O)c2cccc(N)c2C#N)c1` the IC50 [1] was 0.06 µM and the IC50 (MT4) was 9 µM.
With `N#Cc1c(N)cccc1[S+]([O-])c1ccccc1Br` (stereo unspecified) the IC50 [1] was 39.2 µM, the IC50 [2] was over 19 µM and the IC50 (MT4) was 168 µM.
`Cc1ccccc1[S+]([O-])c1cccc(N)c1C#N` (stereo unspecified) gave an IC50 [1] of 93 µM, an IC50 [2] of over 21 µM and an IC50 (MT4) of over 200 µM.
For `Cc1ccccc1S(=O)(=O)c1cccc(N)c1C#N`, the IC50 [1] was 2.3 µM, the IC50 [2] was 4.5 µM and the IC50 (MT4) was over 200 µM.
In the case of `Cc1cc(C)cc([S+]([O-])c2cccc(N)c2C#N)c1` (stereo unspecified), the IC50 [1] is reported as 0.34 µM, the IC50 [2] is reported as 0.5 µM and the IC50 (MT4) is reported as 200 µM.
`N#Cc1c(N)cccc1S(=O)(=O)c1cccc(F)c1` showed an IC50 [1] of 3 µM and an IC50 (MT4) of over 200 µM.
With `N#Cc1c(N)cccc1Sc1cccc(Cl)c1` the IC50 [1] was 7.4 µM, the IC50 [2] was 16 µM and the IC50 (MT4) was 53 µM.
With `N#Cc1cccc(S(=O)(=O)c2cccc(N)c2C#N)c1` the IC50 [1] was 2.4 µM, the IC50 [2] was 1.8 µM and the IC50 (MT4) was over 200 µM.
`O=[N+]([O-])c1ccccc1Sc1ccccc1[N+](=O)[O-]` was tested, and the IC50 [1] was 93.5 µM, the IC50 [2] was over 20 µM and the IC50 (MT4) was over 200 µM.
In the case of `N#Cc1c(N)cccc1S(=O)(=O)c1cc(Cl)ccc1Cl`, the IC50 [1] is reported as 0.3 µM, the IC50 [2] is reported as 0.3 µM and the IC50 (MT4) is reported as over 200 µM.
In the case of `N#Cc1c(N)cccc1[S+]([O-])c1ccc(Br)cc1` (stereo unspecified), the IC50 [1] is reported as 20.2 µM, the IC50 [2] is reported as over 21 µM and the IC50 (MT4) is reported as over 200 µM.
With `Cc1cc(Cl)cc(Sc2cccc(N)c2C#N)c1` the IC50 [1] was 1.76 µM, the IC50 [2] was 1.7 µM and the IC50 (MT4) was 16 µM.
`N#Cc1ccccc1S(=O)(=O)c1cccc(N)c1C#N` gave an IC50 [1] of 5.4 µM, an IC50 [2] of 6 µM and an IC50 (MT4) of over 200 µM.
`N#Cc1ccc(Sc2cccc(N)c2C#N)cc1` showed an IC50 [1] of 43.8 µM, an IC50 [2] of over 19 µM and an IC50 (MT4) of over 200 µM.
`N#Cc1c(N)cccc1S(=O)(=O)c1ccccc1` gave an IC50 [1] of 2 µM, an IC50 [2] of 6.9 µM and an IC50 (MT4) of over 5 µM.
In the case of `Cc1ccc([S+]([O-])c2cccc(N)c2C#N)cc1` (stereo unspecified), the IC50 [1] is reported as 49 µM, the IC50 [2] is reported as over 21 µM and the IC50 (MT4) is reported as over 200 µM.
Compound `O=[N+]([O-])c1ccccc1S(=O)(=O)c1ccccc1[N+](=O)[O-]` has an IC50 [2] of 14 µM.
With `N#Cc1c(N)cccc1Sc1ccccc1Cl` the IC50 [1] was 4.1 µM, the IC50 [2] was 7.2 µM and the IC50 (MT4) was 33 µM.
For `COc1cc(Sc2cccc(N)c2C#N)cc(C(F)(F)F)c1`, the IC50 [1] was 5.1 µM, the IC50 [2] was 13 µM and the IC50 (MT4) was 9 µM.
Work on `N#Cc1c(N)cccc1[S+]([O-])c1cccc(C(F)(F)F)c1` (stereo unspecified) yielded an IC50 [1] of 40 µM, an IC50 [2] of over 22 µM and an IC50 (MT4) of 125 µM.
Work on `COc1cccc(S(=O)(=O)c2cccc(N)c2C#N)c1` yielded an IC50 [1] of 0.9 µM, an IC50 [2] of 0.6 µM and an IC50 (MT4) of over 200 µM.
With `N#Cc1c(N)cccc1Sc1ccccc1` the IC50 [1] was 14.6 µM, the IC50 [2] was 8.7 µM and the IC50 (MT4) was 168 µM.
Compound `Cc1cccc([S+]([O-])c2cccc(N)c2C#N)c1` (stereo unspecified) has an IC50 [1] of 29.2 µM, an IC50 [2] of 10 µM and an IC50 (MT4) of over 200 µM.
In the case of `COc1ccccc1S(=O)(=O)c1cccc(N)c1C#N`, the IC50 [1] is reported as 0.6 µM, the IC50 [2] is reported as 1.4 µM and the IC50 (MT4) is reported as 146 µM.
Work on `COc1cc([S+]([O-])c2cccc(N)c2C#N)cc(C(F)(F)F)c1` (stereo unspecified) yielded an IC50 [1] of 2.07 µM, an IC50 [2] of 0.9 µM and an IC50 (MT4) of 108 µM.
Work on `Cc1ccc(S(=O)(=O)c2cccc(N)c2C#N)cc1` yielded an IC50 [1] of 9.5 µM, an IC50 [2] of 7.3 µM and an IC50 (MT4) of over 200 µM.
In the case of `Cc1cc(C)cc(Sc2cccc(N)c2C#N)c1`, the IC50 [1] is reported as 0.43 µM, the IC50 [2] is reported as 1.1 µM and the IC50 (MT4) is reported as over 2 µM.
`N#Cc1c(N)cccc1S(=O)(=O)c1cccc(Cl)c1` was tested, and the IC50 [1] was 0.59 µM, the IC50 [2] was 0.4 µM and the IC50 (MT4) was over 200 µM.
`N#Cc1c(N)cccc1S(=O)(=O)c1ccccc1Br` gave an IC50 [1] of 5 µM, an IC50 [2] of 12 µM and an IC50 (MT4) of 40 µM.
In the case of `N#Cc1ccccc1Sc1cccc(N)c1C#N`, the IC50 [1] is reported as over 6.4 µM, the IC50 [2] is reported as 9.1 µM and the IC50 (MT4) is reported as 42 µM.
`COc1cccc([S+]([O-])c2cccc(N)c2C#N)c1` (stereo unspecified) gave an IC50 [1] of 16 µM, an IC50 [2] of 19 µM and an IC50 (MT4) of over 80 µM.
In the case of `COc1cc(C)cc(Sc2cccc(N)c2C#N)c1`, the IC50 [1] is reported as 2 µM, the IC50 [2] is reported as 0.14 µM and the IC50 (MT4) is reported as 10 µM.
With `Cc1cc(C)cc(S(=O)(=O)c2cccc(NC3CCCCC3)c2C#N)c1` the IC50 [1] was over 200 µM and the IC50 (MT4) was over 200 µM.
`N#Cc1ccc(S(=O)(=O)c2cccc(N)c2C#N)cc1` gave an IC50 [1] of 80 µM, an IC50 [2] of over 18 µM and an IC50 (MT4) of over 200 µM.
Work on `Nc1cccc(S(=O)(=O)c2ccccc2)c1` yielded an IC50 [1] of over 50 µM and an IC50 (MT4) of over 50 µM.
`COc1cc(C)cc(S(=O)(=O)c2cccc(F)c2C#N)c1` showed an IC50 [1] of 51 µM and an IC50 (MT4) of 8 µM.
In the case of `CCCOc1cc(C)cc(S(=O)(=O)c2cccc(N)c2C#N)c1`, the IC50 [1] is reported as 0.06 µM and the IC50 (MT4) is reported as 11 µM.
Work on `N#Cc1c(N)cccc1Sc1cccc(C(F)(F)F)c1` yielded an IC50 [1] of 12.8 µM, an IC50 [2] of 7.1 µM and an IC50 (MT4) of 34 µM.
Work on `COc1cccc(Sc2cccc(N)c2C#N)c1` yielded an IC50 [1] of 6 µM, an IC50 [2] of 1.5 µM and an IC50 (MT4) of over 200 µM.
With `N#Cc1c(N)cccc1S(=O)(=O)c1ccc2ccccc2c1` the IC50 [1] was 0.05 µM, the IC50 [2] was 0.03 µM and the IC50 (MT4) was over 200 µM.
Work on `COc1ccc([S+]([O-])c2cccc(N)c2C#N)cc1` (stereo unspecified) yielded an IC50 [1] of over 200 µM, an IC50 [2] of over 20 µM and an IC50 (MT4) of over 200 µM.
In the case of `N#Cc1c(F)cccc1S(=O)(=O)c1cc(Cl)cc(Cl)c1`, the IC50 [1] is reported as 42 µM and the IC50 (MT4) is reported as 188 µM.
`N#Cc1c(N)cccc1S(=O)(=O)c1ccc(Cl)cc1` was tested, and the IC50 [1] was 3 µM and the IC50 (MT4) was over 5 µM.
In the case of `Cc1cc(C)cc(S(=O)(=O)c2cccc(F)c2C#N)c1`, the IC50 [1] is reported as 1.5 µM and the IC50 (MT4) is reported as over 200 µM.
